Measured values collected from several papers.
Target: Histamine H1 receptor (HRH1, Homo sapiens, UniProt P35367)

| Structure (SMILES) | assay | setting | Ki |
| --- | --- | --- | --- |
| O=C1CCCc2ccc(OCCCN3CCCCC3)cc21 | ligand displacement, radioligand | cell membranes | 3720 nM |
| O=C1NC(=O)C(c2ccccc2)(c2ccc(OCCCN3CCCCC3)cc2)N1 (stereo not shown) | ligand displacement, radioligand | cell membranes | 6150 nM |
| CN(C)CCOC1c2ccccc2CCc2ccccc21 | cell-free assay, radioligand |  | 1.26 nM |
| O=C1CCCc2cc(OCc3ccc(OCCCN4CCCCC4)cc3)ccc21 | ligand displacement, radioligand | cell membranes | 1970 nM |
| CCc1nc2cc(OCCCCN3CCC(c4cccc(Cl)c4Cl)CC3)ccc2s1 | ligand displacement, radioligand |  | 690 nM |
| CN(C)c1ccc(/C=C/C=C2\CCc3ccc(OCc4ccc(OCCCN5CCCCC5)cc4)cc3C2=O)cc1 | ligand displacement, radioligand | cell membranes | 1840 nM |
| CN(C)CCOC1c2ccccc2C=Cc2ccccc21 | cell-free assay, radioligand |  | 0.316 nM |
| Clc1ccc(CCCOCCCN2CCCCC2)cc1 | ligand displacement, radioligand | cell membranes | > 10000 nM |
| N#Cc1cc(Cn2c(N3CCCC3)nc3ccccc32)ccc1F | cell-free assay, radioligand |  | 2570 nM |
| CN1CCC(=C2c3ccccc3CCc3ccccc32)CC1 | cell-free assay, radioligand |  | 0.251 nM |
| CC(C)c1nc2cc(OCCCCN3CCN(c4cccc5c4OCCO5)CC3)ccc2s1 | ligand displacement, radioligand |  | 52 nM |
| CN1CCC(=C2c3ccccc3CCc3cccnc32)CC1 | cell-free assay |  | 0.0631 nM |
| CN(C)c1ccc(/C=C/C=C2\CCc3cc(OCCCN4CCCCC4)ccc3C2=O)cc1 | ligand displacement, radioligand | cell membranes | 881 nM |
